According to ChEMBL document CHEMBL4715683, “Discovery and characterization of a novel peptide inhibitor against influenza neuraminidase” (RSC Med Chem, 2020):
Activity calls are given as the source filed them. The calls are words filed in the database; no cut-off is given here.

What was measured:
Influenza A virus [1] = experiment: Antiviral activity against Influenza A virus H5N1 infected in dog MDCK cells assessed as inhibition of virus-induced cytopathic effect treated 1 hr post infection and measured after 48 hrs by CCK-8 assay; type: functional, organism-based
[2] = Hemolytic activity in rabbit red blood cells incubated for 60 mins; type: ADME, cell-based, Oryctolagus cuniculus, Erythrocyte; conditions: red blood cells (erythrocytes)
Procedure, shortened: (§1)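 Fibrinogen-free rabbit blood was mixed with 0.9% saline and centrifuged to give a 2% red cell suspension. Peptide solutions were combined with the suspension, kept 60 min at 37 °C and centrifuged. Supernatant OD600 gave hemolysis, and HC50 is the 50% hemolytic concentration.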

[3] = Binding affinity to influenza neuraminidase incubated for 2 hrs by ELISA; design: species or system Influenza A virus
Procedure, shortened: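 His-tagged neuraminidase expressed in E. coli BL21 and Ni-affinity purified was immobilised and blocked with BSA. Biotinylated peptides at varied concentrations were bound at 37 °C for 2 h, followed by streptavidin-HRP for 1 h and HRP substrate for 15 min, then OD450. Kd came from fitting background-subtracted absorbance against peptide concentration.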

[4] = Inhibition of Influenza A virus (H1N1) neuraminidase using 4-MU-NANA as substrate preincubated for 1 hr followed by substrate addition and measured after 18 hrs by fluorescence method
Procedure, shortened: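 Peptide dilutions were preincubated with diluted H1N1 virus for 1 h at 37 °C. 4-MU-NANA was then added and reactions ran 18 h at 37 °C. Released 4-methylumbelliferone was read by fluorescence (Ex 355/Em 460). IC50 is the peptide concentration reducing neuraminidase activity by 50%.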

Influenza A virus [5] = experiment: Antiviral activity against Influenza A virus (H1N1) infected in dog MDCK cells assessed as inhibition of virus-induced cytopathic effect treated 1 hr post infection and measured after 48 hrs by CCK-8 assay; type: functional, organism-based
Erythrocyte = experiment: Hemolytic activity in rabbit red blood cells at 100 uM incubated for 60 mins; type: ADME, cell-based, Oryctolagus cuniculus; conditions: 1 h; procedure, shortened: as §1
HEK-293T = experiment: Cytotoxicity against human HEK293T cells at 50 uM incubated for 48 hrs by CCK-8 assay; type: cell-based
Procedure, shortened: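 HEK 293T cells were seeded at 5000 per well in DMEM with 10% FBS. Peptides were added at 0.78 to 50 μM for 48 h, and viability was read by CCK-8.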

Influenza A virus [6] = experiment: Antiviral activity against Influenza A virus (H1N1) infected in BALB/c mouse assessed as animal survival rate at 50 mg/kg/day, iv administered for 7 days and monitored for 15 days relative to control; type: functional; conditions: time 7 day
Procedure, shortened: (§2)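 Six-week-old male Balb/c mice, randomised into normal, PBS control and treated groups. Dosing began 4 h after H1N1 inoculation: peptide at 1 mg kg−1 per day or oseltamivir carboxylate at 50 mg kg−1 per day, iv once daily for seven days. Body weight and mortality were followed for 15 consecutive days; n = 6.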

Influenza A virus [7] = experiment: Antiviral activity against Influenza A virus (H1N1) infected in BALB/c mouse assessed as decrease in TNF-alpha expression at 1 mg/kg/day, iv measured on day 2 and day 4 by ELISA; type: functional, organism-based; conditions: time 2-4 day
Procedure, shortened: (§3)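 Balb/c mice were infected with H1N1 and treated iv once daily for seven days (peptide 1 mg kg−1 per day, starting 4 h post-inoculation), with PBS control and healthy groups. Serum was taken on days 2 and 4 post-inoculation. TNF-α, IL-6 and IFN-γ were measured by ELISA at A450. n = 6; Student's t test against the normal group.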

Influenza A virus [8] = experiment: Antiviral activity against Influenza A virus (H1N1) infected in BALB/c mouse assessed as decrease in INFgamma expression at 1 mg/kg/day, iv measured on day 2 and day 4 by ELISA; type: functional, organism-based; conditions: time 2-4 day; procedure, shortened: as §3
Influenza A virus [9] = experiment: Antiviral activity against Influenza A virus (H1N1) infected in BALB/c mouse assessed as recovery of normal body weight at 1 mg/kg/day, iv measured after 6 days; type: functional, organism-based; conditions: time 6.0 day; procedure, shortened: as §2
[10] = Drug uptake in human HEK293T cells at 2 uM incubated for 12 hrs by HPLC analysis; type: ADME, cell-based; conditions: hek-293t
Procedure, shortened: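 HEK 293T cells were exposed to peptide at 2 μM for 12 h, washed twice with PBS and lysed; proteins were precipitated. Peptide was read by HPLC on a C18 column with 0.1% TFA in water and 0.1% TFA in 80% acetonitrile, gradient 14–34% B over 0–20 min, 1 mL min−1.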

Influenza A virus [11] = experiment: Antiviral activity against Influenza A virus (H1N1) infected in BALB/c mouse assessed as reduction in lung index at 1 mg/kg/day, iv administered for 7 days and measured after 15 days; type: functional, organism-based; conditions: time 7.0 day
[12] = Drug uptake in human HEK293T cells at 2 uM measured upto 12 hrs by using rhodamine-labeled peptide by flow cytometric analysis; type: ADME, cell-based; conditions: hek-293t
Procedure, shortened: (§4)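 HEK 293T cells were given rhodamine-labelled peptides at 2 μM and sampled at 2, 4, 8 and 12 h. Cells were PBS-washed, fixed in 4% paraformaldehyde and DAPI-stained, then examined by laser scanning confocal microscopy and by FACS.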

Influenza A virus [13] = experiment: Antiviral activity against Influenza A virus (H1N1) infected in BALB/c mouse assessed as decrease in IL6 expression at 1 mg/kg/day, iv measured on day 2 and day 4 by ELISA; type: functional, organism-based; conditions: time 2-4 day; procedure, shortened: as §3
[14] = […] assessed as compound remaining after 18 hrs by RP-HPLC analysis; type: ADME, cell-free; conditions: human, plasma
[15] = Drug uptake in human HEK293T cells at 2 uM measured upto 12 hrs by using rhodamine-labeled peptide by DAPI staining based laser scanning confocal microscopic analysis; type: ADME, cell-based; conditions: hek-293t; procedure, shortened: as §4
Influenza A virus [16] = experiment: Antiviral activity against Influenza A virus (H1N1) infected in BALB/c mouse assessed as animal survival rate at 1 mg/kg/day, iv administered for 7 days and monitored for 15 days relative to control; type: functional; conditions: time 7 day; procedure, shortened: as §2
Influenza A virus (H1N1) = experiment: Inhibition of Influenza A virus (H1N1) neuraminidase at 25 uM using 4-MU-NANA as substrate after 60 mins by fluorescence method relative to control
Procedure, shortened: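 Time-course format: neuraminidase incubated with peptide (25 μM) in the presence of 4-MU-NANA substrate for up to 180 min. Fluorescence intensity read at successive time points and expressed as inhibition ratio. Mean ± SD, n = 6.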

| SMILES | IC50 (Influenza A virus [1]) [µM] | HC50 at 1 h [2] [µM] | Kd [3] [µM] | IC50 [4] [µM] | IC50 (Influenza A virus [5]) [µM] | Activity (Erythrocyte) | Activity (HEK-293T) | Activity (Influenza A virus [6]) [%] | Activity (Influenza A virus [7]) | Activity (Influenza A virus [8]) | Activity (Influenza A virus [9]) | Drug uptake [10] | Activity (Influenza A virus [11]) | Drug uptake [12] | Activity (Influenza A virus [13]) | Stabilty [14] | Drug uptake [15] | Activity (Influenza A virus [16]) [%] | inhibition (Influenza A virus (H1N1)) [%] |
| --- | --- | --- | --- | --- | --- | --- | --- | --- | --- | --- | --- | --- | --- | --- | --- | --- | --- | --- | --- |
| C[C@H](NC(=O)[C@@H](NC(=O)[C@H](CCCCN)NC(=O)[C@H](Cc1c[nH]cn1)NC(=O)[C@H](Cc1ccccc1)NC(=O)[C@H](CCC(=O)O)NC(=O)[C@H](N)CCCCN)[C@@H](C)O)C(=O)N[C@@H](CCC(N)=O)C(=O)N1CCC[C@H]1C(=O)O | 25.4 | 25 | 0.0286 | < 25 | 16.6 | – | – | – | – | – | – | – | – | – | – | – | – | – | – |
| CC(C)C[C@H](NC(=O)[C@@H]1CCCN1C(=O)[C@H](CCCNC(=N)N)NC(=O)[C@@H](CCCNC(=N)N)NC(=O)[C@@H](CCCNC(=N)N)NC(=O)[C@H](N)Cc1ccccc1)C(=O)N[C@@H](CCCNC(=N)N)C(=O)N[C@@H](C)C(=O)O | 50.2 | 25 | – | – | 22.7 | Non-Toxic | Non-Toxic | – | – | – | – | – | – | – | – | – | – | – | – |
| CCC(CC)O[C@@H]1C=C(C(=O)O)C[C@H](N)[C@H]1NC(C)=O [OSELTAMIVIR CARBOXYLATE] | 0.0056 | – | – | – | 0.0113 | – | – | 100 | – | – | – | – | – | – | – | – | – | – | – |
| CC(C)C[C@H](NC(=O)[C@@H](CCCNC(=N)N)NC(=O)[C@H](CCCCN)NC(=O)[C@H](N)Cc1c[nH]c2ccccc12)C(=O)N[C@@H](Cc1c[nH]cn1)C(=O)N[C@@H](Cc1c[nH]cn1)C(=O)N[C@@H](CCCCN)C(=O)N1CCC[C@H]1C(=O)N[C@@H](C)C(=O)O | 17.9 | 25 | 0.019 | < 25 | 16 | Non-Toxic | Non-Toxic | – | – | – | – | – | – | – | – | – | – | – | – |
| C[C@H](NC(=O)[C@@H]1CCCN1C(=O)[C@H](CCCCN)NC(=O)[C@@H](CCCNC(=N)N)NC(=O)[C@H](Cc1c[nH]cn1)NC(=O)CN)C(=O)N[C@@H](CCC(N)=O)C(=O)N1CCC[C@H]1C(=O)O | 31.3 | 25 | – | < 25 | 28.4 | – | – | – | – | – | – | – | – | – | – | – | – | – | – |
| C[C@H](NC(=O)[C@@H]1CCCN1C(=O)[C@H](CCCCN)NC(=O)[C@H](CCCNC(=N)N)NC(=O)[C@@H](Cc1c[nH]c2ccccc12)NC(=O)CN)C(=O)N[C@@H](CCC(N)=O)C(=O)N1CCC[C@H]1C(=O)O | 27.5 | 25 | 0.0277 | – | 36 | Non-Toxic | Non-Toxic | – | Active | Active | Active | Active | Active | Active | Active | Stable | Active | – | – |
| CSCC[C@H](NC(=O)[C@@H](NC(=O)[C@@H](CCCNC(=N)N)NC(=O)[C@@H](Cc1ccccc1)NC(=O)[C@H](N)CCC(=O)O)[C@@H](C)O)C(=O)N[C@H](C(=O)N[C@@H](Cc1c[nH]cn1)C(=O)N1CCC[C@H]1C(=O)N[C@@H](CCCCN)C(=O)O)C(C)C | 23.8 | 25 | 0.0203 | – | 15.7 | Non-Toxic | Non-Toxic | – | – | – | – | – | – | – | – | – | – | – | – |
| C[C@H](NC(=O)[C@@H](NC(=O)[C@H](CCCCN)NC(=O)[C@@H](Cc1c[nH]cn1)NC(=O)[C@@H](CC(=O)O)NC(=O)[C@@H](N)CC(=O)O)[C@@H](C)O)C(=O)N[C@@H](Cc1c[nH]cn1)C(=O)N[C@@H](CCC(N)=O)C(=O)O | 48.2 | 25 | 0.0386 | – | 28.4 | – | – | – | – | – | – | – | – | – | – | – | – | – | – |
| C[C@H](NC(=O)[C@@H]1CCCN1C(=O)[C@H](CCCCN)NC(=O)[C@@H](CCCNC(=N)N)NC(=O)[C@@H](CCCNC(=N)N)NC(=O)[C@H](N)CCC(=O)O)C(=O)N[C@@H](CCC(N)=O)C(=O)N1CCC[C@H]1C(=O)O | 1.46 | 25 | 0.011 | 4.25 | 2.26 | Non-Toxic | Non-Toxic | – | Active | Active | Active | Active | Active | Active | Active | Stable | Active | 90 | 100 |
| C[C@H](NC(=O)[C@@H]1CCCN1C(=O)[C@H](CCCCN)NC(=O)[C@H](CCC(=O)O)NC(=O)[C@@H](CCC(=O)O)NC(=O)[C@H](N)CCC(=O)O)C(=O)N[C@@H](CCC(N)=O)C(=O)N1CCC[C@H]1C(=O)O | 64.3 | 25 | – | – | 36.1 | – | – | – | – | – | – | – | – | – | – | – | – | – | – |
| C[C@H](NC(=O)[C@H](CCC(N)=O)NC(=O)[C@H](C)NC(=O)[C@H](Cc1c[nH]cn1)NC(=O)[C@H](CCCCN)NC(=O)[C@H](CCCNC(=N)N)NC(=O)[C@@H](CC(=O)O)NC(=O)[C@H](N)CCC(=O)O)C(=O)O | 3.32 | 25 | 0.0366 | < 25 | 3.08 | – | – | – | – | – | – | – | – | – | – | – | – | – | – |
